In ChEMBL document CHEMBL3091291, “Synthesis and pharmacological characterization of benzenesulfonamides as dual species inhibitors of human and murine mPGES-1” (Bioorg Med Chem, 2013) one finds Activity and inhibition data, which are given here for 5 molecules.

In assay [1] the target is T1, Prostaglandin G/H synthase 2 (Homo sapiens) (UniProt P35354).
T1 sequence (whole entry): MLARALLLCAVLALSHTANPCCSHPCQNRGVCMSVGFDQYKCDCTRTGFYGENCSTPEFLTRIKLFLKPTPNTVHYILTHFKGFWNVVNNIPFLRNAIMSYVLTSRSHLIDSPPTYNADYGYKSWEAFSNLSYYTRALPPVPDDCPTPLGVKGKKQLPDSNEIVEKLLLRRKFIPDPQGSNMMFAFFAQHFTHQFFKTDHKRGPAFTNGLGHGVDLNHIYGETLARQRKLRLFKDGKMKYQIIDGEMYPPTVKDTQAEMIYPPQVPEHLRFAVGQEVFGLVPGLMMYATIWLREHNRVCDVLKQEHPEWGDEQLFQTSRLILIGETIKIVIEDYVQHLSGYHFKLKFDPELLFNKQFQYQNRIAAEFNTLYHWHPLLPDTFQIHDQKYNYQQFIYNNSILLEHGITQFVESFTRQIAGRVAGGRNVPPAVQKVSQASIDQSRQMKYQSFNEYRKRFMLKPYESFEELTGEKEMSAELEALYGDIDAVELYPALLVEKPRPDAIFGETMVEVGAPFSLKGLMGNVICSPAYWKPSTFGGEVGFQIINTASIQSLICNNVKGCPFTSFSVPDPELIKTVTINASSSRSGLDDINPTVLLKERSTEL
Briefly: Inhibition of LPS-stimulated COX2 in human whole blood assessed as reduction in PGF2alpha production by measuring remaining activity at 100 uM preincubated for 15 mins followed by LPS addition measured after 24 hrs by LC-MS/MS analysis. In a few lines: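 Heparinized human whole blood (500 µL) mixed with compound in DMSO, with acetylsalicylic acid added to block COX-1, held 15 min at 37 °C, then stimulated with LPS in autologous plasma to induce COX-2/mPGES-1. After 24 h at 37 °C, samples chilled 5 min on ice; plasma collected, prostaglandins extracted and measured by LC–MS/MS. Remaining activity given relative to vehicle control.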

Assay [2] concerns the target T2, Prostaglandin E synthase (Homo sapiens) (UniProt O14684).
T2 sequence (whole entry): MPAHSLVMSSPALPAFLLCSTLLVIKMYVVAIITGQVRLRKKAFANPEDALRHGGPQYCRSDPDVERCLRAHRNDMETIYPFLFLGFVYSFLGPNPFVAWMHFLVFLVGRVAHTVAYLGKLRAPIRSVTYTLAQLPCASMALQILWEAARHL
Briefly: Inhibition of mPGES-1 in human HeLa cells using PGH2 as substrate assessed as inhibition of IL-1beta/TNFalpha-stimulated PGE2 production at 1 to 10 uM after 24 hrs by LC-MS/MS analysis. It is filed as cell-based. The method, boiled down:
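HeLa cells (2 × 10⁴ per well) grown 24 h at 37 °C, then given fresh medium with 1 ng/mL IL-1b + 5 ng/mL TNFa (or PBS for unstimulated control) plus compound (1, 10 or 100 µM) or DMSO for 24 h at 37 °C. Supernatant mixed with H₃PO₄, EDTA and deuterated internal standards; PGE₂ measured by SPE and LC–MS/MS.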

For assay [3], the target named is Prostaglandin G/H synthase 1 (Homo sapiens) (UniProt P23219). Briefly: Inhibition of COX1 in human whole blood assessed as reduction in PGD2 production by measuring remaining activity at 100 uM after 1 hr by LC-MS/MS analysis.

Activity calls are given as the source filed them. The rule behind the calls is not given here.

Sequence of Prostaglandin G/H synthase 1 (Homo sapiens) (P23219 whole entry): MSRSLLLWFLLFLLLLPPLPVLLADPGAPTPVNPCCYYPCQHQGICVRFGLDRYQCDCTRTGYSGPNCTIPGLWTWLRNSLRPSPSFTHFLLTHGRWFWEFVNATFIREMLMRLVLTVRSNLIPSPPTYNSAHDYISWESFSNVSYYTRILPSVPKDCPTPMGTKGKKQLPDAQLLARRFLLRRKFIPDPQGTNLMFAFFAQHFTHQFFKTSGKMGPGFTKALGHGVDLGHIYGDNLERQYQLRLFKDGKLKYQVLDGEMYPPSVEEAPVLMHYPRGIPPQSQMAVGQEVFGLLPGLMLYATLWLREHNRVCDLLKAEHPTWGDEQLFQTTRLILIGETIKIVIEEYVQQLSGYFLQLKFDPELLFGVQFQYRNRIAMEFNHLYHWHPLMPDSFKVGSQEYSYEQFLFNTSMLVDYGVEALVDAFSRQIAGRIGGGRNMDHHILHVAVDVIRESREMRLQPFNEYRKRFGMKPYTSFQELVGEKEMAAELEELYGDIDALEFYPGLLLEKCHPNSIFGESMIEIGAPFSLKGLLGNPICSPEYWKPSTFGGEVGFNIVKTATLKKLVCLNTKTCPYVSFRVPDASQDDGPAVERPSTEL

With `COc1ccc(CN(Cc2ccccc2)S(=O)(=O)c2ccc(C(=O)O)cc2)cc1`, the Activity in assay [1] worked out at 107%; in assay [3], 89.2%. In addition, in assay [2], the inhibition entry is “inactive”.

Consider `O=C(O)c1ccc(S(=O)(=O)N(Cc2ccccc2)c2ccc(Oc3ccccc3)cc2)cc1`, for which the Activity worked out at 86.8% in assay [1] and 48.5% in assay [3]. Besides, the inhibition entry in assay [2] is “inactive”.

For `O=C(O)c1ccc(S(=O)(=O)N(Cc2ccccc2)Cc2ccc(Oc3ccccc3)cc2)cc1`, the results for the Activity in assay [1] and in assay [3] were 92.5% and 61.5%, respectively. For the same molecule, in assay [2], the inhibition entry was “inactive”.

Turning to `O=C(O)c1ccc(S(=O)(=O)N(Cc2ccccc2)Cc2ccc(Nc3ccccc3)cc2)cc1`, the Activity came to 90.9% in assay [1] and 109% in assay [3]. In addition, in assay [2], the inhibition entry is “inactive”.

For `COc1ccc(CN(CC2CCCCC2)S(=O)(=O)c2ccc(C(=O)O)cc2)cc1`, the Activity in assay [1] was 114%; in assay [3], 110%. The inhibition entry in assay [2] is “inactive”.
